Assay outcomes (PubChem BioAssay)
Compounds with a hit are over-represented: about 2.6% of the library has one in this group of screens.
Runt-CBFb FRET – inhibitors of RUNX1 Runt–CBFb binding, primary screen, biochemical, FRET, Cerulean-Runt, Venus-CBFb, uHTS. Cerulean-Runt/Venus-CBFb FRET ratio 530/480, 1 h. inhibition, % at 20 µM. 0.46% of 220,000 active. AID 1496, 2009. Runt-related transcription factor 1 (Homo sapiens) + Core-binding factor subunit beta …;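 active = inhibition over about 50% at 20 µM in the single-dose screen, limit read from the data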;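 note: 0% = DMSO wells and 100% = excess unlabeled CBFb competitor control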
Target sequence (Q01196 whole entry, looked up): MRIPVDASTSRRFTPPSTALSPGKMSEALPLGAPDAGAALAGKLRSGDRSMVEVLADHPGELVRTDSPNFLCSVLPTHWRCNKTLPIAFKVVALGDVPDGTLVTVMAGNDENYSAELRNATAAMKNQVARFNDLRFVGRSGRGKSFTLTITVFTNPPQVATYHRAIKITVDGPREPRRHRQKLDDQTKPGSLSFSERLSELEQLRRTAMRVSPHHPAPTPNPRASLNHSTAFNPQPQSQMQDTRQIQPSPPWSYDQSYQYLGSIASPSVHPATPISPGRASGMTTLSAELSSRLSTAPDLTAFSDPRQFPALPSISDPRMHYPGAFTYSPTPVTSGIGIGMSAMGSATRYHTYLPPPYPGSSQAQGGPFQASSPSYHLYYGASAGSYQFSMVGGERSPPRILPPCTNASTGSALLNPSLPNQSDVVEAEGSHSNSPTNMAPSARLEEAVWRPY
Target sequence (Q13951 whole entry, looked up): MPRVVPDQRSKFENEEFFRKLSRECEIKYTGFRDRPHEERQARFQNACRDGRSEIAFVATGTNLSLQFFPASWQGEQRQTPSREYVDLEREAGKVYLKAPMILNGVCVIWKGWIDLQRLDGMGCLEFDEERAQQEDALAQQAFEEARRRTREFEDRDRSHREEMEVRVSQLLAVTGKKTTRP
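Buffer or medium: Tris pH 7.5 buffer with BSA. Assay system: Cerulean-labeled Runt domain protein. Amount: each fluorescent fusion protein 100 nM. Read-out basis: loss of energy transfer signal. Incubation: 1 h compound exposure, room temperature. Probe or stimulus: Venus-CBFb binding partner, 100 nM. Detection: FRET, excitation 422 nm, emission at 530 and 480 nm.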
VIM-2 inh – VIM-2 metallo-beta-lactamase inhibitors, primary screen, biochemical, epi-absorbance readout, Pseudomonas aeruginosa enzyme. purified VIM-2, nitrocefin hydrolysis, epi-absorbance fluorescence. inhibition, % at 5.6 µM. 0.89% of 290,000 active;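 active = inhibition above the mean of all tested compounds plus 3 SD, cutoff set per screening run, cut at about 7.5% in these data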;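 note: red hydrolysis product quenches plate fluorescence so inhibitors raise well fluorescence; 0% = enzyme with DMSO and 100% = DMSO without enzyme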
RanGTP-Imp inh – inhibitors of RanGTP-importin-beta interaction, primary screen, biochemical, FRET, CFP-Ran, YFP-importin-beta, homogeneous. Ran GTPase (GTP-bound) - importin-beta complex. cell-free CFP-Ran/YFP-importin-beta FRET ratio. inhibition, % (concentration not given with the values). 1.1% of 300,000 active. AID 2216, 2009;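 active = more than half of the replicate wells show a fall in the fluorescence ratio signal beyond about 16%, limit read from the data, passing the limit was not always enough; inconclusive = exactly half of the replicate wells pass the set limit; inactive = fewer than half of replicates pass the limit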;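 note: 0% = DMSO wells and 100% = Ran loaded with GDP instead of GTP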
IMP-1 inhibitor – IMP-1 metallo-beta-lactamase inhibitors, primary screen, biochemical, epi-absorbance readout, Pseudomonas aeruginosa enzyme. purified IMP-1, nitrocefin hydrolysis, epi-absorbance fluorescence. inhibition, % at 5.6 µM. 0.45% of 290,000 active. AID 1556, 2009;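 active = inhibition above the mean plus 3 SD of all compounds in the same screening run, cut at about 4.5% in these data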;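 note: 0% = IMP-1 with DMSO and 100% = DMSO wells lacking enzyme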
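assay system = purified recombinant IMP-1 metallo-beta-lactamase enzyme | schedule = 15 min preincubation plus 25 min reaction at 25 °C | signal = Epi-absorbance fluorescence, 480 nm excitation, 530 nm emission | read-out basis = percent inhibition from optical density relative to buffer-blank wells | controls = IMP-1 with DMSO as 0%, enzyme-free DMSO as 100%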
Runt-SMMHC FRET – inhibitors of RUNX1 Runt–CBFb-SMMHC binding, primary screen, biochemical, FRET, Cerulean-Runt, Venus-CBFb-SMMHC, uHTS. Cerulean-Runt/Venus-CBFb-SMMHC FRET ratio 530/480, 1 h. inhibition, % at 20 µM. 0.74% of 220,000 active. AID 1434, 2008;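 active = mean inhibition across duplicate retests at 20 µM reaching about 50%, limit read from the data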;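 note: 0% = DMSO wells and 100% = wells with excess untagged CBFb-SMMHC; inhibitors lower the FRET ratio by blocking Runt binding to CBFb-SMMHC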
YIC FRET counter – YIC intramolecular FRET probe signal interference, dose response, counter-screen for RanGTP-importin-beta inhibitor project, biochemical, fluorescence FRET; shares compounds with RanGTP-Imp inh; Purified YIC probe, intramolecular FRET ratio YFP/CFP; IC50, µM; 40% of 1,000 active;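 active = fitted half-maximal inhibitory concentration no more than tenfold above the top dose tested; inconclusive = flat fit with 30 to 70% activity, or poor fit; inactive = half-maximal concentration beyond tenfold above the top dose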
Numbers without * were called inactive.

Results for Cc1ccc2cc(C#N)c(NCCNC(=O)C3CC3)nc2c1C ?
Runt-CBFb FRET: 28.7; VIM-2 inh: -0.7; RanGTP-Imp inh: 16.4*; IMP-1 inhibitor: -1.4; Runt-SMMHC FRET: 102.6*; YIC FRET counter: 46.9*

Results for COC(=O)c1cc(NC(=O)c2ccc([N+](=O)[O-])cc2)c(=O)oc1C ?
Runt-CBFb FRET: 9.5; VIM-2 inh: 0.4; RanGTP-Imp inh: 17.6*; IMP-1 inhibitor: 0.1; Runt-SMMHC FRET: 2.3; YIC FRET counter: >50

Results for Oc1ccc2ccccc2c1C=Nc1ccc(Cl)cn1 ?
Runt-CBFb FRET: 23.5; VIM-2 inh: -3.7; IMP-1 inhibitor: -1.7; Runt-SMMHC FRET: 10.9

Results for Cc1ccc(Cl)cc1N1C(=O)CC(Sc2ncccn2)C1=O (stereo not given) ?
VIM-2 inh: -0.1; RanGTP-Imp inh: 16.1*; IMP-1 inhibitor: -1.4; YIC FRET counter: >50

How did CCOC(=O)C1=C(CSc2nc(-c3ccccc3)ccc2C#N)OC(N)=C(C#N)C1c1ccc(OC)cc1 (stereo not given) do in these assays?
Runt-CBFb FRET: 21.5; VIM-2 inh: 1.1; RanGTP-Imp inh: 3.7; IMP-1 inhibitor: 3.2; Runt-SMMHC FRET: -83.9

Results for CCc1ccc(N(C(=O)c2snc(C(N)=O)c2N)C(C(=O)NC2CCCC2)c2ccco2)cc1 (stereo not given) ?
VIM-2 inh: -1.4; RanGTP-Imp inh: 5.2; IMP-1 inhibitor: -1.9

How did CCO[C@H]1OC(C(=O)NC2CC2)=C[C@@H](C)[C@@H]1CCCO do in these assays?
Runt-CBFb FRET: -0.9; VIM-2 inh: -3.5; RanGTP-Imp inh: 1.5; IMP-1 inhibitor: -3.3; Runt-SMMHC FRET: 2.2

Results for Cn1nnnc1SCC(=O)Nc1nn(-c2ccccc2)nc1C(N)=O ?
Runt-CBFb FRET: 1.4; VIM-2 inh: -2.9; RanGTP-Imp inh: 17.5*; IMP-1 inhibitor: -3.1; Runt-SMMHC FRET: -2.9; YIC FRET counter: >50

How did Cc1cccc(NC(=O)c2cccc(N3C(=O)CCC3=O)c2)c1 do in these assays?
VIM-2 inh: -2.9; RanGTP-Imp inh: -1.3; IMP-1 inhibitor: -3.1

Results for COc1ccc(C2C(C#N)=C(C)NC3=C2C(=O)CC(C)(C)C3)cc1 (stereo not given) ?
Runt-CBFb FRET: 16.8; VIM-2 inh: -0.3; RanGTP-Imp inh: -2.0; IMP-1 inhibitor: -2.3; Runt-SMMHC FRET: 39.9

What do the screens show for `O=c1cc(CN2CCN(Cc3ccc(F)cc3)C(CCO)C2)[nH]c2ccccc12` (stereo not given)?
VIM-2 inh: -0.8; RanGTP-Imp inh: -3.1; IMP-1 inhibitor: -1.7

How did COc1ccc(CCNc2oc(-c3ccco3)nc2C#N)cc1 do in these assays?
Runt-CBFb FRET: -1.9; VIM-2 inh: -1.1; RanGTP-Imp inh: 26.2*; IMP-1 inhibitor: -1.0; Runt-SMMHC FRET: 0.2; YIC FRET counter: >50

What do the screens show for `Cc1cccc(CN2C(=O)CSc3ccc(C(=O)NC4CC4)cc32)c1`?
VIM-2 inh: -2.4; RanGTP-Imp inh: 0.6; IMP-1 inhibitor: -2.2

How did Oc1ccc(CN2CCCCC2)c2cccnc12 do in these assays?
Runt-CBFb FRET: 2.4; VIM-2 inh: 0.5; RanGTP-Imp inh: 1.8; IMP-1 inhibitor: -2.7; Runt-SMMHC FRET: 0.2

What do the screens show for `COc1ccc(Cl)c2c1[nH]c1nc(SCc3cccnc3)nnc12`?
Runt-CBFb FRET: -5.9; VIM-2 inh: 1.6; RanGTP-Imp inh: 8.2; IMP-1 inhibitor: -3.3; Runt-SMMHC FRET: -22.2

How did Cc1cc(C(=O)O)ccc1-c1ccc(/C=C2\NC(=O)N(Cc3ccccc3Cl)C2=O)o1 do in these assays?
Runt-CBFb FRET: 24.0; VIM-2 inh: -2.5; RanGTP-Imp inh: 22.2*; IMP-1 inhibitor: -2.3; Runt-SMMHC FRET: 67.5*; YIC FRET counter: 0.908*

How did COc1cccc(CNC(=O)CCCc2cn(C)c3ccccc23)c1 do in these assays?
VIM-2 inh: -1.7; RanGTP-Imp inh: -3.6; IMP-1 inhibitor: -1.8

What do the screens show for `CCOC(=O)c1c(N2C(=O)Nc3ccccc3N2O)sc2c1CCCC2`?
Runt-CBFb FRET: 0.5; VIM-2 inh: -0.3; RanGTP-Imp inh: 20.3*; IMP-1 inhibitor: -1.1; Runt-SMMHC FRET: -0.6; YIC FRET counter: >50

Results for CSc1nsc(/C=C/Nc2ccc(C)cc2)c1C#N ?
Runt-CBFb FRET: 2.7; VIM-2 inh: -2.2; RanGTP-Imp inh: 23.8*; IMP-1 inhibitor: -2.2; Runt-SMMHC FRET: -6.3; YIC FRET counter: >50

What do the screens show for `Clc1ccc(-c2nnc(SCc3nc4ccccc4[nH]3)o2)c(Cl)c1`?
Runt-CBFb FRET: -0.3; VIM-2 inh: -2.1; RanGTP-Imp inh: 32.4*; IMP-1 inhibitor: -0.1; Runt-SMMHC FRET: 2.0; YIC FRET counter: >50

How did COc1cc(C(=O)Oc2c(CN3CCOCC3)cc(Cl)c3cccnc23)cc(OC)c1OC do in these assays?
Runt-CBFb FRET: 1.1; VIM-2 inh: 3.3; RanGTP-Imp inh: 16.1*; IMP-1 inhibitor: -0.9; Runt-SMMHC FRET: 1.4; YIC FRET counter: >50

How did Cc1cc(Cl)c(S(=O)(=O)N2CCCC2)cc1OCC(=O)NC1CCCCC1 do in these assays?
Runt-CBFb FRET: -2.9; VIM-2 inh: -1.4; RanGTP-Imp inh: 24.3*; IMP-1 inhibitor: 0.3; Runt-SMMHC FRET: -0.8; YIC FRET counter: >50

Results for Cn1cc(S(=O)(=O)N2CCCC2)cc1C(=O)NCc1ccccc1Cl ?
VIM-2 inh: -1.5; RanGTP-Imp inh: 3.0; IMP-1 inhibitor: -1.7

Results for CCN(CC)c1ccc2c(C)c(CN3CCOCC3)c(=O)oc2c1 ?
Runt-CBFb FRET: 11.2; VIM-2 inh: -3.3; RanGTP-Imp inh: 1.2; IMP-1 inhibitor: -2.8; Runt-SMMHC FRET: 41.4

How did Cn1c(SCc2ccccc2F)nnc1-c1ccccn1 do in these assays?
Runt-CBFb FRET: 0.8; VIM-2 inh: -1.7; RanGTP-Imp inh: 20.5*; IMP-1 inhibitor: -3.0; Runt-SMMHC FRET: -1.0; YIC FRET counter: >50

What do the screens show for `CNS(=O)(=O)c1cccc(C(=O)NCC(c2cccs2)N2CCOCC2)c1` (stereo not given)?
RanGTP-Imp inh: -3.8

How did COC(=O)C1=CN(Cc2ccc(OC)c(OC)c2)C=C(C(=O)OC)C1c1cccc(O)c1 do in these assays?
VIM-2 inh: -0.7; RanGTP-Imp inh: 19.4*; IMP-1 inhibitor: -3.5; YIC FRET counter: 17.5*

What do the screens show for `Cc1c(CC(=O)N2CCN(C(=O)C3COc4ccccc4O3)CC2)c(=O)oc2cc(O)c(Cl)cc12` (stereo not given)?
VIM-2 inh: -0.4; RanGTP-Imp inh: 43.8*; IMP-1 inhibitor: -1.1; YIC FRET counter: 2.9*
